ChEMBL document CHEMBL1649269, “In vitro activities of three new dihydrofolate reductase inhibitors against clinical isolates of gram-positive bacteria” (2009)
Values after ≈ are worked out from the molar mass of the structure shown.

Experiments:
Staphylococcus aureus [1] = experiment: Antimicrobial activity against methicillin-sensitive Staphylococcus aureus by agar dilution method; assay type: functional
Method in brief: (§1)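 MICs against clinical MRSA or MSSA isolates by CLSI agar dilution, with S. aureus ATCC 29213 as control strain. Percentage of susceptible isolates was calculated from the MICs using CLSI breakpoints.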

Staphylococcus aureus [2] = experiment: Antimicrobial activity against methicillin-sensitive Staphylococcus aureus assessed as susceptible isolates by agar dilution method; assay type: functional; method in brief: as §1
Staphylococcus aureus [3] = experiment: Antimicrobial activity against methicillin-resistant Staphylococcus aureus by agar dilution method; assay type: functional; method in brief: as §1
Staphylococcus aureus [4] = experiment: Antimicrobial activity against Heterovancomycin-resistant Staphylococcus aureus by agar dilution method; assay type: functional
Method in brief: (§2)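 Clinical S. aureus isolates classed as hVISA or VISA by population analysis profiling. MICs by CLSI agar dilution, with S. aureus ATCC 29213 as control strain.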

Staphylococcus aureus [5] = experiment: Antimicrobial activity against vancomycin-resistant Staphylococcus aureus by agar dilution method; assay type: functional; method in brief: as §2
Staphylococcus [6] = experiment: Antimicrobial activity against Coagulase-negative Staphylococcus by agar dilution method; assay type: functional
Method in brief: (§3)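 CLSI agar dilution MIC testing of clinical isolates of staphylococci and Listeria. S. aureus ATCC 29213 and S. pneumoniae ATCC 49619 served as control strains. The percentage of susceptible isolates was calculated from CLSI breakpoints.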

Staphylococcus [7] = experiment: Antimicrobial activity against Coagulase-negative Staphylococcus assessed as susceptible isolates by agar dilution method; assay type: functional; method in brief: as §3
[8] = tested on: Streptococcus sp. 'group A'; experiment: Antimicrobial activity against Group A Streptococcus by agar dilution method; assay type: functional
Method in brief: (§4)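 Clinical isolates of beta-hemolytic streptococci, S. mitis and S. pneumoniae were tested by CLSI methodology, with Mueller-Hinton medium supplemented with 5% lysed horse blood. S. aureus ATCC 29213 and S. pneumoniae ATCC 49619 served as control strains. The percentage of susceptible isolates was derived from CLSI breakpoints.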

[9] = tested on: Streptococcus sp. 'group A'; experiment: Antimicrobial activity against Group A Streptococcus assessed as susceptible isolates by agar dilution method; assay type: functional; method in brief: as §4
[10] = tested on: Streptococcus sp. 'group B'; experiment: Antimicrobial activity against Group B Streptococcus by agar dilution method; assay type: functional; method in brief: as §4
[11] = tested on: Streptococcus sp. 'group B'; experiment: Antimicrobial activity against Group B Streptococcus assessed as susceptible isolates by agar dilution method; assay type: functional; method in brief: as §4
[12] = Antimicrobial activity against Group C Streptococcus by agar dilution method; assay type: functional; details: Streptococcus sp. 'group C'; method in brief: as §4
[13] = Antimicrobial activity against Group C Streptococcus assessed as susceptible isolates by agar dilution method; assay type: functional, Streptococcus sp. 'group C'; method in brief: as §4
[14] = Antimicrobial activity against Group G Streptococcus by agar dilution method; assay type: functional; details: Streptococcus sp. 'group G'; method in brief: as §4
[15] = Antimicrobial activity against Group G Streptococcus assessed as susceptible isolates by agar dilution method; assay type: functional, Streptococcus sp. 'group G'; method in brief: as §4
Streptococcus pneumoniae [16] = experiment: Antimicrobial activity against Streptococcus pneumoniae by agar dilution method; assay type: functional; method in brief: as §4
Streptococcus pneumoniae [17] = experiment: Antimicrobial activity against Streptococcus pneumoniae assessed as susceptible isolates by agar dilution method; assay type: functional; method in brief: as §4
Corynebacterium sp. [18] = experiment: Antimicrobial activity against Corynebacterium spp. by agar dilution method; assay type: functional
Corynebacterium sp. [19] = experiment: Antimicrobial activity against Corynebacterium spp. assessed as susceptible isolates by agar dilution method; assay type: functional
Listeria monocytogenes [20] = experiment: Antimicrobial activity against Listeria monocytogenes by agar dilution method; assay type: functional; method in brief: as §3
Listeria monocytogenes [21] = experiment: Antimicrobial activity against Listeria monocytogenes assessed as susceptible isolates by agar dilution method; assay type: functional; method in brief: as §3
Streptococcus mitis [22] = experiment: Antimicrobial activity against Streptococcus mitis assessed as susceptible isolates by agar dilution method; assay type: functional; details: in the assay text read “broth dilution method” for “agar dilution method”; method in brief: as §4
Streptococcus mitis [23] = experiment: Antimicrobial activity against Streptococcus mitis by broth dilution method

Row | SMILES | MIC50 (Staphylococcus aureus [1]) [µg/mL] | MIC90 (Staphylococcus aureus [1]) [µg/mL] | Activity (Staphylococcus aureus [2]) [%] | MIC (Staphylococcus aureus [3]) [µg/mL] | MIC50 (Staphylococcus aureus [3]) [µg/mL] | MIC90 (Staphylococcus aureus [3]) [µg/mL] | MIC50 (Staphylococcus aureus [4]) [µg/mL] | MIC90 (Staphylococcus aureus [4]) [µg/mL] | MIC50 (Staphylococcus aureus [5]) [µg/mL] | MIC90 (Staphylococcus aureus [5]) [µg/mL] | MIC50 (Staphylococcus [6]) [µg/mL] | MIC90 (Staphylococcus [6]) [µg/mL] | Activity (Staphylococcus [7]) [%] | MIC50 [8] [µg/mL] | MIC90 [8] [µg/mL] | Activity [9] [%] | MIC50 [10] [µg/mL] | MIC90 [10] [µg/mL] | Activity [11] [%] | MIC50 [12] [µg/mL] | also measured
1 | COc1cc(Cc2cnc(N)nc2N)cc(/C=C/C(=O)N2N=Cc3ccccc3C2c2cnc(N3CCOCC3)nc2)c1OC (stereo not drawn) | 0.12 (≈ 0.197 µM) | 0.25 (≈ 0.411 µM) | 100 | 0.06 (≈ 0.0987 µM) | 0.06 (≈ 0.0987 µM) | 0.06 (≈ 0.0987 µM) | 0.06 (≈ 0.0987 µM) | 0.06 (≈ 0.0987 µM) | 0.06 (≈ 0.0987 µM) | 0.5 (≈ 0.823 µM) | 0.06 (≈ 0.0987 µM) | 4 (≈ 6.58 µM) | 86 | 0.06 (≈ 0.0987 µM) | 0.12 (≈ 0.197 µM) | 100 | 0.06 (≈ 0.0987 µM) | 0.12 (≈ 0.197 µM) | 100 | 0.06 (≈ 0.0987 µM) | MIC (Staphylococcus aureus [5]): 0.06 µg/mL (≈ 0.0987 µM); MIC [10]: 0.06 µg/mL (≈ 0.0987 µM); MIC90 [12]: 0.12 µg/mL (≈ 0.197 µM); Activity [13]: 100%; MIC [14]: 0.03 µg/mL (≈ 0.0494 µM); MIC50 [14]: 0.03 µg/mL (≈ 0.0494 µM); MIC90 [14]: 0.06 µg/mL (≈ 0.0987 µM); Activity [15]: 100%; MIC50 (Streptococcus pneumoniae [16]): 0.12 µg/mL (≈ 0.197 µM); MIC90 (Streptococcus pneumoniae [16]): 0.12 µg/mL (≈ 0.197 µM); Activity (Streptococcus pneumoniae [17]): 100%; MIC50 (Corynebacterium sp. [18]): 0.12 µg/mL (≈ 0.197 µM); MIC90 (Corynebacterium sp. [18]): 4 µg/mL (≈ 6.58 µM); Activity (Corynebacterium sp. [19]): 83%; MIC (Listeria monocytogenes [20]): 0.06 µg/mL (≈ 0.0987 µM); MIC50 (Listeria monocytogenes [20]): 0.06 µg/mL (≈ 0.0987 µM); MIC90 (Listeria monocytogenes [20]): 0.06 µg/mL (≈ 0.0987 µM); Activity (Listeria monocytogenes [21]): 100%; Activity (Streptococcus mitis [22]): 100%; MIC50 (Streptococcus mitis [23]): 0.015 µg/mL (≈ 0.0247 µM)
2 | COc1ncc(C2c3ccccc3C=NN2C(=O)/C=C/c2cc(Cc3cnc(N)nc3N)cc(OC)c2OC)cn1 (stereo not drawn) | 0.03 (≈ 0.0543 µM) | 0.03 (≈ 0.0543 µM) | 100 | 0.015 (≈ 0.0271 µM) | 0.015 (≈ 0.0271 µM) | 0.06 (≈ 0.109 µM) | 0.03 (≈ 0.0543 µM) | 0.06 (≈ 0.109 µM) | 0.03 (≈ 0.0543 µM) | 0.25 (≈ 0.452 µM) | 0.06 (≈ 0.109 µM) | 8 (≈ 14.5 µM) | 86 | 0.06 (≈ 0.109 µM) | 0.06 (≈ 0.109 µM) | 100 | 0.03 (≈ 0.0543 µM) | 0.06 (≈ 0.109 µM) | 100 | 0.015 (≈ 0.0271 µM) | MIC90 [12]: 0.06 µg/mL (≈ 0.109 µM); Activity [13]: 100%; MIC50 [14]: 0.03 µg/mL (≈ 0.0543 µM); MIC90 [14]: 0.06 µg/mL (≈ 0.109 µM); Activity [15]: 100%; MIC50 (Streptococcus pneumoniae [16]): 0.06 µg/mL (≈ 0.109 µM); MIC90 (Streptococcus pneumoniae [16]): 0.12 µg/mL (≈ 0.217 µM); Activity (Streptococcus pneumoniae [17]): 100%; MIC50 (Corynebacterium sp. [18]): 0.06 µg/mL (≈ 0.109 µM); MIC90 (Corynebacterium sp. [18]): 4 µg/mL (≈ 7.24 µM); Activity (Corynebacterium sp. [19]): 83%; MIC (Listeria monocytogenes [20]): 0.015 µg/mL (≈ 0.0271 µM); MIC50 (Listeria monocytogenes [20]): 0.015 µg/mL (≈ 0.0271 µM); MIC90 (Listeria monocytogenes [20]): 0.015 µg/mL (≈ 0.0271 µM); Activity (Listeria monocytogenes [21]): 100%; Activity (Streptococcus mitis [22]): 100%; MIC (Streptococcus mitis [23]): < 0.008 µg/mL; MIC50 (Streptococcus mitis [23]): < 0.008 µg/mL
